Reference: ChEMBL document CHEMBL1944509, “Methyl-monofluorination of ibuprofen selectively increases its inhibitory activity toward cyclooxygenase-1 leading to enhanced analgesic activity and reduced gastric damage in vivo” (Bioorg Med Chem Lett, 2011)
Active and inactive are the calls of the source. The rule behind the calls is not given here.

Assays:
[1] = Drug level in ICR mouse brain at 5 mg/kg, iv after 0.5 hrs by HPLC/MS/MS analysis; assay type: ADME, organism-based; design: dose 5 mg/kg, route intravenous; conditions: read-out: Drug uptake
[2] = Drug level in ICR mouse brain at 5 mg/kg, iv after 0.083 hrs by HPLC/MS/MS analysis; assay type: ADME, organism-based; design: dose 5 mg/kg, route intravenous; conditions: read-out: Drug uptake
[3] = AUC (0 to t) in ICR mouse at 10 mg/kg, po; assay type: ADME, organism-based; design: dose 10 mg/kg, route oral; conditions: plasma
In short: (§1)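 ICR mice given drug intravenously at 5 mg/kg or orally at 10 mg/kg. Parameters are taken from the plasma concentration–time profile: AUC(0–t), AUC(0–∞), MRT, Cmax and bioavailability.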

[4] = Drug level in ICR mouse brain at 10 mg/kg, po after 0.25 hrs by HPLC/MS/MS analysis; assay type: ADME, organism-based; design: dose 10 mg/kg, route oral; conditions: read-out: Drug uptake
[5] = Drug level in ICR mouse brain at 5 mg/kg, iv after 2 hrs by HPLC/MS/MS analysis; assay type: ADME, organism-based; design: dose 5 mg/kg, route intravenous; conditions: read-out: Drug uptake
[6] = AUC (0 to infinity) in ICR mouse at 10 mg/kg, po; assay type: ADME, organism-based; design: time infinity, dose 10 mg/kg, route oral; conditions: plasma; in short: as §1
[7] = Plasma concentration in ICR mouse at 10 mg/kg, po after 0.083 hrs by HPLC/MS/MS analysis; assay type: ADME, organism-based; design: dose 10 mg/kg, route oral
[8] = Plasma concentration in ICR mouse at 5 mg/kg, iv after 8 hrs by HPLC/MS/MS analysis; assay type: ADME, organism-based; design: dose 5 mg/kg, route intravenous
[9] = test system: Nucleic Acid; experiment: Ratio of drug level in brain to plasma in ICR mouse at 5 mg/kg, iv after 0.5 hrs by HPLC/MS/MS analysis; assay type: ADME, organism-based; design: dose 5 mg/kg, route intravenous
[10] = test system: Nucleic Acid; experiment: Ratio of drug level in brain to plasma in ICR mouse at 5 mg/kg, iv after 0.25 hrs by HPLC/MS/MS analysis; assay type: ADME, organism-based; design: dose 5 mg/kg, route intravenous
[11] = Plasma concentration in ICR mouse at 10 mg/kg, po after 8 hrs by HPLC/MS/MS analysis; assay type: ADME, organism-based; design: dose 10 mg/kg, route oral
[12] = Plasma concentration in ICR mouse at 10 mg/kg, po after 6 hrs by HPLC/MS/MS analysis; assay type: ADME, organism-based; design: dose 10 mg/kg, route oral
[13] = Oral bioavailability ICR mouse at 10 mg/kg; assay type: ADME, organism-based; conditions: in vivo; in short: as §1
[14] = Drug level in ICR mouse brain at 10 mg/kg, po after 0.5 hrs by HPLC/MS/MS analysis; assay type: ADME, organism-based; design: dose 10 mg/kg, route oral; conditions: read-out: Drug uptake
[15] = Plasma concentration in ICR mouse at 10 mg/kg, po after 0.25 hrs by HPLC/MS/MS analysis; assay type: ADME, organism-based; design: dose 10 mg/kg, route oral
[16] = Plasma concentration in ICR mouse at 10 mg/kg, po after 1 hr by HPLC/MS/MS analysis; assay type: ADME, organism-based; design: dose 10 mg/kg, route oral
[17] = Plasma concentration in ICR mouse at 10 mg/kg, po after 2 hrs by HPLC/MS/MS analysis; assay type: ADME, organism-based; design: dose 10 mg/kg, route oral
[18] = Drug level in ICR mouse brain at 10 mg/kg, po after 1 hr by HPLC/MS/MS analysis; assay type: ADME, organism-based; design: dose 10 mg/kg, route oral; conditions: read-out: Drug uptake
[19] = test system: Nucleic Acid; experiment: Ratio of drug level in brain to plasma in ICR mouse at 10 mg/kg, po after 1 hr by HPLC/MS/MS analysis; assay type: ADME, organism-based; design: dose 10 mg/kg, route oral
[20] = test system: Nucleic Acid; experiment: Ratio of drug level in brain to plasma in ICR mouse at 10 mg/kg, po after 0.5 hrs by HPLC/MS/MS analysis; assay type: ADME, organism-based; design: dose 10 mg/kg, route oral
[21] = Tmax in ICR mouse at 5 mg/kg, iv; assay type: ADME, organism-based; design: dose 5 mg/kg, route intravenous; conditions: in vivo
[22] = Plasma concentration in ICR mouse at 5 mg/kg, iv after 0.25 hrs by HPLC/MS/MS analysis; assay type: ADME, organism-based; design: dose 5 mg/kg, route intravenous
[23] = test system: Nucleic Acid; experiment: Ratio of drug level in brain to plasma in ICR mouse at 10 mg/kg, po after 0.25 hrs by HPLC/MS/MS analysis; assay type: ADME, organism-based; design: dose 10 mg/kg, route oral
[24] = Cmax in ICR mouse at 5 mg/kg, iv; assay type: ADME, organism-based; design: dose 5 mg/kg, route intravenous; conditions: in vivo; in short: as §1
[25] = test system: Nucleic Acid; experiment: Ratio of drug level in brain to plasma in ICR mouse at 5 mg/kg, iv after 2 hrs by HPLC/MS/MS analysis; assay type: ADME, organism-based; design: dose 5 mg/kg, route intravenous
[26] = Plasma concentration in ICR mouse at 5 mg/kg, iv after 2 hrs by HPLC/MS/MS analysis; assay type: ADME, organism-based; design: dose 5 mg/kg, route intravenous
[27] = test system: Nucleic Acid; experiment: Ratio of drug level in brain to plasma in ICR mouse at 5 mg/kg, iv after 0.083 hrs by HPLC/MS/MS analysis; assay type: ADME, organism-based; design: dose 5 mg/kg, route intravenous
[28] = Plasma concentration in ICR mouse at 10 mg/kg, po after 0.5 hrs by HPLC/MS/MS analysis; assay type: ADME, organism-based; design: dose 10 mg/kg, route oral
[29] = Drug level in ICR mouse brain at 10 mg/kg, po after 0.083 hrs by HPLC/MS/MS analysis; assay type: ADME, organism-based; design: dose 10 mg/kg, route oral; conditions: read-out: Drug uptake
[30] = Cmax in ICR mouse at 10 mg/kg, po; assay type: ADME, organism-based; design: dose 10 mg/kg, route oral; conditions: in vivo; in short: as §1
[31] = Plasma concentration in ICR mouse at 5 mg/kg, iv after 0.5 hrs by HPLC/MS/MS analysis; assay type: ADME, organism-based; design: dose 5 mg/kg, route intravenous
[32] = Drug level in ICR mouse brain at 10 mg/kg, po after 4 hrs by HPLC/MS/MS analysis; assay type: ADME, organism-based; design: dose 10 mg/kg, route oral; conditions: read-out: Drug uptake
[33] = Drug level in ICR mouse brain at 10 mg/kg, po after 2 hrs by HPLC/MS/MS analysis; assay type: ADME, organism-based; design: dose 10 mg/kg, route oral; conditions: read-out: Drug uptake
[34] = Tmax in ICR mouse at 10 mg/kg, po; assay type: ADME, organism-based; design: dose 10 mg/kg, route oral; conditions: in vivo
[35] = Drug level in ICR mouse brain at 5 mg/kg, iv after 0.25 hrs by HPLC/MS/MS analysis; assay type: ADME, organism-based; design: dose 5 mg/kg, route intravenous; conditions: read-out: Drug uptake
[36] = Plasma concentration in ICR mouse at 5 mg/kg, iv after 1 hr by HPLC/MS/MS analysis; assay type: ADME, organism-based; design: dose 5 mg/kg, route intravenous
[37] = AUC (0 to t) in ICR mouse at 5 mg/kg, iv; assay type: ADME, organism-based; design: dose 5 mg/kg, route intravenous; conditions: plasma; in short: as §1
[38] = Drug level in ICR mouse brain at 5 mg/kg, iv after 1 hr by HPLC/MS/MS analysis; assay type: ADME, organism-based; design: dose 5 mg/kg, route intravenous; conditions: read-out: Drug uptake
[39] = test system: Rattus norvegicus; experiment: Antiinflammatory activity in Wistar albino rat assessed as inhibition of carrageenan-induced paw edema at 30 mg/kg intragastrically administered 1 hr before carrageenan challenge measured after 1 to 24 hrs post carrageenan challenge by plethysmometer; assay type: functional, organism-based
In short: (§2)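 Male Wistar albino rats, 140–160 g, eight per group, dosed i.g. as a suspension in 0.5% CMC; controls get 0.5% CMC only. 1 h later, 0.1 ml of 0.1% carrageenan in 0.9% NaCl is injected into the sub-plantar region of the right hind paw. Paw volume is read by plethysmometer hourly to 6 h and at 24 h. Inhibition (%) = (Vc − Vt)/Vc × 100 on mean volume increase; mean ± SEM.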

[40] = AUC (0 to infinity) in ICR mouse at 5 mg/kg, iv; assay type: ADME, organism-based; design: time infinity, dose 5 mg/kg, route intravenous; conditions: plasma; in short: as §1
[41] = Plasma concentration in ICR mouse at 5 mg/kg, iv after 4 hrs by HPLC/MS/MS analysis; assay type: ADME, organism-based; design: dose 5 mg/kg, route intravenous
[42] = test system: Rattus norvegicus; experiment: Antiinflammatory activity in Wistar albino rat assessed as inhibition of carrageenan-induced paw edema at 33.6 mg/kg, ig administered 1 hr before carrageenan challenge measured after 1 to 24 hrs post carrageenan challenge by plethysmometer; assay type: functional, organism-based; in short: as §2
[43] = Mean residence time (0 to infinity) in ICR mouse at 10 mg/kg, po; assay type: ADME, organism-based; design: dose 10 mg/kg, route oral; conditions: in vivo; in short: as §1
[44] = Plasma concentration in ICR mouse at 10 mg/kg, po after 4 hrs by HPLC/MS/MS analysis; assay type: ADME, organism-based; design: dose 10 mg/kg, route oral
[45] = Plasma concentration in ICR mouse at 5 mg/kg, iv after 0.083 hrs by HPLC/MS/MS analysis; assay type: ADME, organism-based; design: dose 5 mg/kg, route intravenous

CC(C)Cc1ccc([C@H](CF)C(=O)O)cc1
concentration at 0.5 h [1]: 523 ng/g | concentration at 0.083 h [2]: 982 ng/g | AUC(0-t) [3]: 50200 ng·h/mL | concentration at 0.25 h [4]: 1270 ng/g | concentration at 2 h [5]: 64.9 ng/g | AUC(0-inf) [6]: 50200 ng·h/mL | concentration at 0.083 h [7]: 41800 ng/mL | concentration at 8 h [8]: 45.3 ng/mL | BPR [9]: 0.038 mL/g | BPR [10]: 0.042 mL/g | concentration at 8 h [11]: 42.4 ng/mL | concentration at 6 h [12]: 102 ng/mL | bioavailability [13]: 108% | concentration at 0.5 h [14]: 950 ng/g | concentration at 0.25 h [15]: 42100 ng/mL | concentration at 1 h [16]: 20900 ng/mL | concentration at 2 h [17]: 5310 ng/mL | concentration at 1 h [18]: 516 ng/g | BPR [19]: 0.025 mL/g | BPR [20]: 0.035 mL/g | Tmax [21]: 4.8 min | concentration at 0.25 h [22]: 18000 ng/mL | BPR [23]: 0.03 mL/g | Cmax [24]: 31600 ng/mL | BPR [25]: 0.032 mL/g | concentration at 2 h [26]: 2240 ng/mL | BPR [27]: 0.031 mL/g | concentration at 0.5 h [28]: 28500 ng/mL | concentration at 0.083 h [29]: 1160 ng/g | Cmax [30]: 42100 ng/mL | concentration at 0.5 h [31]: 13700 ng/mL | concentration at 4 h [32]: 24.7 ng/g | concentration at 2 h [33]: 162 ng/g | Tmax [34]: 15 min | concentration at 0.25 h [35]: 759 ng/g | concentration at 1 h [36]: 6160 ng/mL | AUC(0-t) [37]: 23300 ng·h/mL | concentration at 1 h [38]: 232 ng/g | inhibition [39]: Active | AUC(0-inf) [40]: 23300 ng·h/mL | concentration at 4 h [41]: 206 ng/mL | inhibition [42]: Active | MRT inf [43]: 57 min | concentration at 4 h [44]: 792 ng/mL | concentration at 0.083 h [45]: 31600 ng/mL
